Laboratory results reported in ChEMBL document CHEMBL2331435, “Structure-activity relationship study of vitamin k derivatives yields highly potent neuroprotective agents” (J Med Chem, 2013).
The source made the active and inactive calls. The calls are words filed in the database; no cut-off is given here.

How the values were obtained:
[1] = Neurotoxicity in mouse HT22 cells assessed as cell viability after 24 hrs by MTS assay; assay type: toxicity, cell-based, HT-22; conditions: read-out: TC50
Procedure, shortened: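 HT22 cells were seeded at 5.0 × 10^3 per well, cultured overnight, and treated with a range of compound concentrations without glutamate for 24 h. MTS was added for 2 h and absorbance read at 490 nm. Viability was expressed as percent of untreated cells, and TC50 was fit from titration curves (7- or 12-point, n = 3–4).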

[2] = Therapeutic index, ratio of cytotoxic TC50 for mouse HT22 cells to neuroprotective PD50 for mouse HT22 cells; assay type: cell-based, HT-22; conditions: read-out: TI
HT-22 [3] = assay: Neuroprotective activity in mouse HT22 cells assessed as prevention from glutamate-induced oxidative cell death by MTS assay; assay type: functional
Procedure, shortened: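 HT22 cells grown in high-glucose DMEM with 10% FBS and antibiotic-antimycotic at 37°C, 5% CO2. Seeded at 5.0 × 10^3 cells/well overnight, then given 10 mM glutamate (final) plus compound from DMSO stock. MTS added 24 h after treatment, 2 h at 37°C, A490 read. Viability taken as % of untreated cells. PC50 from 12-point titrations; experiments repeated at least four times.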

[4] = system: Radical scavenging activity; assay: Antioxidant activity assessed as DPPH free radical scavenging activity at 20 uM; assay type: functional
Procedure, shortened: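 Test agents at 20 μM final, added to 100 μM DPPH in methanol; absorbance at 517 nm monitored immediately for 10 min. Trolox and ascorbic acid served as positive controls, and the rate of absorbance loss was taken as antioxidant potency.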

HT-22 [5] = assay: Neuroprotective activity in mouse HT22 cells assessed as prevention from tBuOOH-induced oxidative cell death after 3 hrs by MTS assay; assay type: functional, cell-based
Procedure, shortened: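 HT22 cells were seeded at 5.0 × 10^3 per well and cultured overnight, then exposed to 50 μM t-BuOOH (final) plus compound for 3 h. Medium was removed, cells were washed with HBSS and returned to normal medium. MTS was added 24 h after initial treatment, absorbance was read at 490 nm after 2 h, and viability was expressed as percent of untreated cells.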

Row | Structure (SMILES) | CC50 at 24 h [1] [µM] | selectivity ratio [2] | PD50 (HT-22 [3]) [nM] | Activity [4] | Activity (HT-22 [5])
1 | CNC1=CC(=O)c2ccccc2C1=O | > 100 | 74 |  |  | 
2 | CCCNC1=CC(=O)c2ccccc2C1=O | 30 | 91 |  |  | 
3 | O=C1C=C(NCc2cccc(C(F)(F)F)c2)C(=O)c2ccccc21 | > 100 | > 2220 | 45 |  | 
4 | O=C1C=C(NCc2ccc(Cl)cc2)C(=O)c2ccccc21 | > 100 | > 1700 | 59 |  | 
5 | O=C1C=C(O)C(=O)c2ccccc21 [LAWSONE] | > 100 | 100 |  |  | 
6 | COc1ccc(CNC2=CC(=O)c3ccccc3C2=O)cc1 | > 100 | 877 |  |  | 
7 | O=C1O[C@H]([C@@H](O)CO)C(O)=C1O |  |  |  | Active | 
8 | CC1=CC(=O)c2ccccc2C1=O [MENADIONE] | 19 | 24 | 797 |  | 
9 | CC1=C(C)C(=O)c2ccccc2C1=O | 30 | 254 |  |  | 
10 | O=C1C=C(NCc2ccncc2)C(=O)c2ccccc21 | 80 | 1110 | 72 |  | 
11 | O=C1C=C(NCc2cccnc2)C(=O)c2ccccc21 | 37 | 172 |  |  | 
12 | COC1=C(OC)C(=O)C(C/C=C(\C)CC/C=C(\C)CC/C=C(\C)CC/C=C(\C)CC/C=C(\C)CC/C=C(\C)CC/C=C(\C)CC/C=C(\C)CC/C=C(\C)CCC=C(C)C)=C(C)C1=O |  |  |  |  | inactive
13 | O=C1C=C(NCc2ccc(Cl)c(Cl)c2)C(=O)c2ccccc21 | > 100 | > 2170 | 46 |  | 
14 | CC1=C(N)C(=O)c2ccccc2C1=O | 54 | 31 |  |  | 
15 | CCNC1=CC(=O)c2ccccc2C1=O | 81 | 106 |  |  | 
16 | COC(=O)c1ccc(CNC2=CC(=O)c3ccccc3C2=O)cc1 | > 100 | 431 |  |  | 
17 | O=C1C=CC(=O)c2ccccc21 [NAPHTHOQUINONE] | 19 | 12 |  |  | 
18 | CC(C)NC1=CC(=O)c2ccccc2C1=O | 46 | 27 |  |  | 
19 | O=C1C=C(NCc2ccccn2)C(=O)c2ccccc21 | 50 | 54 |  |  | 
20 | O=C1C=C(NCC2CCCCC2)C(=O)c2ccccc21 | > 100 | > 1850 | 54 |  | 
21 | Cc1ccc(CNC2=CC(=O)c3ccccc3C2=O)cc1 | > 100 | > 1520 | 66 |  | 
22 | CN(Cc1ccccc1)C1=CC(=O)c2ccccc2C1=O | > 100 | 781 |  |  | 
23 | O=C(O)C1=CC(=O)c2ccccc2C1=O | > 100 | 140 |  |  | 
24 | O=C1C=C(Nc2ccccc2)C(=O)c2ccccc21 | 7 | 109 | 64 |  | 
25 | CN(C)C1=CC(=O)c2ccccc2C1=O | > 100 | > 407 | 246 |  | 
26 | O=C1C=C(NC2CCCC2)C(=O)c2ccccc21 | 44 | 108 |  |  | 
27 | C#CCNC1=CC(=O)c2ccccc2C1=O | 53 | 442 | 120 |  | 
28 | O=C1C=C(NCCc2ccccc2)C(=O)c2ccccc21 | > 100 | 171 |  |  | 
29 | NC1=CC(=O)c2ccccc2C1=O | 49 | 803 | 61 |  | 
